Reference: ChEMBL document CHEMBL5236592, “Induction of Ferroptosis in Glioblastoma and Ovarian Cancers by a New Pyrrole Tubulin Assembly Inhibitor” (J Med Chem, 2022)
Activity calls are given as the source filed them.

Experiments:
Assay type in all cases: functional, organism-based
Conditions in all cases: time 40.0 day
U-87MG ATCC [1] = experiment: Antitumor activity against human U-87 MG cells xenografted in BALB/C nu/nu mouse assessed as reduction in tumor growth at 25 mg/kg, ip administered every 2 days for 40 days
In short: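 Female BALB/c nu/nu mice, 10 weeks old, 4 per group. Received subcutaneous U-87 MG or SKOV-3 cells (1 × 10^8 cells/mL, harvested in log phase). Dosed ip with 100 μL at 25 mg/kg every 2 days; controls got 100 μL saline on the same schedule. Sacrificed at 40 days; tumors weighed, volume = ab²/2. Tumor sections (6 μm, paraffin) stained by immunofluorescence for Ki67 or CD31 with Alexa Fluor 488 secondary.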

U-87MG ATCC [2] = experiment: Induction of ferroptosis-mediated antitumor activity against human U-87 MG cells xenografted in BALB/C nu/nu mouse assessed as increase in lactic acid level in tumor at 25 mg/kg, ip administered every 2 days for 40 days by biochemical analysis
In short: (§1)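 U-87 MG or SKOV-3 sc xenografts (1 × 10^8 cells/mL) in female BALB/c nu/nu mice, 4 per group. Given 25 mg/kg ip in 100 μL every 2 days, or saline. Tumors harvested on day 40 and assayed for LPO, MDA, lactic acid, total glutathione (GSH + GSSG), ATP and Fe2+.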

U-87MG ATCC [3] = experiment: Induction of ferroptosis-mediated antitumor activity against human U-87 MG cells xenografted in BALB/C nu/nu mouse assessed as reduction in total glutathione level in tumor at 25 mg/kg, ip administered every 2 days for 40 days by biochemical analysis; in short: as §1
U-87MG ATCC [4] = experiment: Induction of ferroptosis-mediated antitumor activity against human U-87 MG cells xenografted in BALB/C nu/nu mouse assessed as increase in Fe2+ level in tumor at 25 mg/kg, ip administered every 2 days for 40 days; in short: as §1
Mus musculus [5] = experiment: Upregulation of ENDOG mRNA expression in tumor of BALB/C nu/nu mouse xenografted with human U-87 MG cells at 25 mg/kg, ip administered every 2 days for 40 days by qPCR analysis
In short: (§2)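 Female BALB/c nu/nu mice bearing sc U-87 MG or SKOV-3 xenografts were dosed ip at 25 mg/kg (100 μL) every 2 days, or given saline, and tumors were taken at day 40. RNA was extracted from about 20 mg of tissue. qPCR ran 40 cycles (95 °C 15 min; 94 °C 20 s; 60 °C 34 s) on a 69-gene panel. Fold change was by 2^–ΔΔCt, with ≥1.5 counted as increased.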

Mus musculus [6] = experiment: Upregulation of Sat1 mRNA expression in tumor of BALB/C nu/nu mouse xenografted with human U-87 MG cells at 25 mg/kg, ip administered every 2 days for 40 days by qPCR analysis
In short: (§3)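 Female BALB/c nu/nu mice, 10 weeks old, 4 per group. Inoculated s.c. with 1 × 10^8 cells/mL of log-phase U-87 MG or SKOV-3 cells. Dosed i.p. with 100 μL at 25 mg/kg every 2 days; controls got 100 μL saline. Tumors harvested on day 40. RNA extracted from about 20 mg of tissue. qPCR panel of 69 genes, 40 cycles (94 °C 20 s, 60 °C 34 s). Analysed by 2–ΔΔCt; fold ≥1.5 taken as increased.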

Mus musculus [7] = experiment: Upregulation of Akr1c3 mRNA expression in tumor of BALB/C nu/nu mouse xenografted with human U-87 MG cells at 25 mg/kg, ip administered every 2 days for 40 days by qPCR analysis; in short: as §2
Mus musculus [8] = experiment: Upregulation of PPIF mRNA expression in tumor of BALB/C nu/nu mouse xenografted with human U-87 MG cells at 25 mg/kg, ip administered every 2 days for 40 days by qPCR analysis; in short: as §3
Mus musculus [9] = experiment: Upregulation of Cbs mRNA expression in tumor of BALB/C nu/nu mouse xenografted with human U-87 MG cells at 25 mg/kg, ip administered every 2 days for 40 days by qPCR analysis; in short: as §2
Mus musculus [10] = experiment: Upregulation of Nrf2 mRNA expression in tumor of BALB/C nu/nu mouse xenografted with human U-87 MG cells at 25 mg/kg, ip administered every 2 days for 40 days by qPCR analysis; in short: as §3
Mus musculus [11] = experiment: Upregulation of Clsd1 mRNA expression in tumor of BALB/C nu/nu mouse xenografted with human U-87 MG cells at 25 mg/kg, ip administered every 2 days for 40 days by qPCR analysis; in short: as §2
Mus musculus [12] = experiment: Upregulation of Cars mRNA expression in tumor of BALB/C nu/nu mouse xenografted with human U-87 MG cells at 25 mg/kg, ip administered every 2 days for 40 days by qPCR analysis; in short: as §2
Mus musculus [13] = experiment: Upregulation of TFRC mRNA expression in tumor of BALB/C nu/nu mouse xenografted with human SK-OV-3 cells at 25 mg/kg, ip administered every 2 days for 40 days by qPCR analysis; in short: as §3
Mus musculus [14] = experiment: Upregulation of Cpx mRNA expression in tumor of BALB/C nu/nu mouse xenografted with human SK-OV-3 cells at 25 mg/kg, ip administered every 2 days for 40 days by qPCR analysis; in short: as §2
Mus musculus [15] = experiment: Upregulation of Slc7a11 mRNA expression in tumor of BALB/C nu/nu mouse xenografted with human SK-OV-3 cells at 25 mg/kg, ip administered every 2 days for 40 days by qPCR analysis; in short: as §3
Mus musculus [16] = experiment: Upregulation of Gpx4 mRNA expression in tumor of BALB/C nu/nu mouse xenografted with human SK-OV-3 cells at 25 mg/kg, ip administered every 2 days for 40 days by qPCR analysis; in short: as §3
Mus musculus [17] = experiment: Upregulation of Chac1 mRNA expression in tumor of BALB/C nu/nu mouse xenografted with human SK-OV-3 cells at 25 mg/kg, ip administered every 2 days for 40 days by qPCR analysis; in short: as §2
Mus musculus [18] = experiment: Upregulation of Gls2 mRNA expression in tumor of BALB/C nu/nu mouse xenografted with human SK-OV-3 cells at 25 mg/kg, ip administered every 2 days for 40 days by qPCR analysis; in short: as §2
SK-OV-3 = experiment: Induction of ferroptosis-mediated antitumor activity against human SK-OV-3 cells xenografted in BALB/C nu/nu mouse assessed as reduction in GPX4 protein expression in tumor at 25 mg/kg, ip administered every 2 days for 40 days by immunofluoresence staining based assay
In short: (§4)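 Xenografts of U-87 MG or SKOV-3 (1 × 10^8 cells/mL, sc) in female BALB/c nu/nu mice, 4 per group. Treated ip at 25 mg/kg in 100 μL every 2 days versus saline, tumors collected at day 40. Paraffin sections (6 μm) were blocked at 37 °C for 30 min, then incubated with rabbit anti-GPX4 or anti-FTH1 and then Alexa Fluor 488 anti-rabbit, each for 45 min at 37 °C.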

U-87MG ATCC [19] = experiment: Induction of ferroptosis-mediated antitumor activity against human U-87 MG cells xenografted in BALB/C nu/nu mouse assessed as reduction in GPX4 protein expression in tumor at 25 mg/kg, ip administered every 2 days for 40 days by immunofluoresence staining based assay; in short: as §4

Measured: Activity

COc1cc(C(=O)c2cn(-c3ncccn3)cc2-c2ccco2)cc(OC)c1OC
active: U-87MG ATCC [1] | U-87MG ATCC [2] | U-87MG ATCC [3] | U-87MG ATCC [4] | Mus musculus [5] | Mus musculus [6] | Mus musculus [7] | Mus musculus [8] | Mus musculus [9] | Mus musculus [10] | Mus musculus [11] | Mus musculus [12] | Mus musculus [13] | Mus musculus [14] | Mus musculus [15] | Mus musculus [16] | Mus musculus [17] | Mus musculus [18] | SK-OV-3 | U-87MG ATCC [19]
